The values that follow come from ChEMBL document CHEMBL1144523, “Synthetic cryptolepine inhibits DNA binding of NF-kappaB” (Bioorg Med Chem, 2007).

For data set [1], the target named is Transcription factor p65 (Mus musculus) (UniProt Q04207). The data set is described as follows: Inhibition of […]/NFkappaB nuclear translocation in LPS-stimulated mouse RAW 264.7 cells administered at 10 uM for 30 mins after LPS challenge. The data set is classed as cell-based. A digest of the protocol:
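RAW 264.7 cells were grown on gelatine-coated coverslips and preincubated with 10 µM compound for 30 min, then given LPS for 30 min. Cells were fixed in 2% formalin, permeabilized with 0.2% Triton X-100 and blocked in 5% BSA. They were stained with anti-p65 (1:50, 2 h, room temperature) plus FITC secondary (1 h) and imaged by confocal microscopy at 488 nm excitation.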

Data set [2] deals with RAW. The data set is described as follows: Effect on IkappaB phosphorylation in LPS-stimulated mouse RAW 264.7 cells […]. In kind it is cell-based.
The subject of data set [3] is RAW. The data set is described as follows: Inhibition of DNA binding of NF-kappaB isolated from LPS-stimulated mouse RAW 264.7 cells administered at 250 uM after 30 mins by EMSA. The data set is classed as cell-free. A digest of the protocol:
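Nuclei from LPS-stimulated RAW 264.7 macrophages served as the source of active NF-κB. Equal amounts of nuclear protein were incubated with compound for 30 min, with or without 2 mM DTT. Radiolabelled NF-κB consensus probe was then added for 30 min at room temperature. Complexes were resolved on a 4.5% native gel and imaged by phosphorimager.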
(In EMSA bound probe runs differently from free probe, usually more slowly.)

The test system of data set [4] is RAW. The data set is described as follows: Effect on IkappaB degradation in LPS-stimulated mouse RAW 264.7 cells administered at 10 uM for 30 mins […]. In kind it is functional, cell-based. The method, boiled down:
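RAW 264.7 cells were pretreated with 10 µM compound for 30 min, then stimulated with LPS for the indicated times. Cells were lysed in SDS buffer, run on 10–12% gels and blotted to PVDF. Blots were probed for phospho-IκB, IκB after stripping, and tubulin, with ECL detection. Densitometric p-IκB/IκB ratios are given as fold of unstimulated control; three independent experiments, means ± SD.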

Data set [5] has as its system RAW. The data set is described as follows: Inhibition of DNA binding of NF-kappaB in LPS-stimulated mouse RAW 264.7 cells administered at 10 uM […] by EMSA. In kind it is cell-based. The method, boiled down: (§1)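 RAW 264.7 cells were pretreated with compound for 30 min, then stimulated with LPS (100 ng/ml in methods) for 60 min. Nuclear extracts were made by hypotonic HEPES swelling with NP-40, then hypertonic 0.4 M NaCl extraction. Equal nuclear protein was incubated with labelled NF-κB probe for 30 min at room temperature, resolved on a 4.5% native gel and imaged by phosphorimager.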

A further data set concerns HEK293. The data set is described as follows: Inhibition of NF-kappaB-mediated gene transcription in HEK293 cells by luciferase reporter gene assay. The data set is classed as cell-based. As to conditions: Homo sapiens. The method, boiled down:
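HEK293 cells were transfected with pNF-κB-luc by Ca²⁺-phosphate, reseeded at 15,000 cells/well and grown for 16 h. They were pretreated with compound for 30 min, then stimulated with TNF-α 1 ng/ml for 6 h. Lysates were assayed for luciferase by luminometer. Data are means ± SD of at least four experiments in triplicate, ANOVA/Dunnett.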
Background: A reporter such as luciferase makes a cellular process visible.

For data set [6], the system named is RAW. The data set is described as follows: Inhibition of DNA binding of NF-kappaB in LPS-stimulated mouse RAW 264.7 cells administered at 5 uM […] by EMSA. The data set is classed as cell-based. The method, boiled down:
as §1

Data set [7] is described as follows: Cytotoxicity against mouse RAW 264.7 cells. In kind it is cell-based. A digest of the protocol:
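RAW 264.7 cells (DMEM, 10% heat-inactivated FBS, passages 5–20) were first run through the 20 h LPS nitrite assay. Attached cells were then stained with 0.5% Crystal Violet in 20% methanol. Bound dye was dissolved in 50% 1 M sodium citrate/50% ethanol and absorbance read at 540 nm.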

The subject of data set [8] is RAW. The data set is described as follows: Inhibition of LPS-stimulated nitric oxide production in mouse RAW 264.7 cells at 5 uM after 20 hrs relative to control. In kind it is functional. A digest of the protocol: (§2)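 RAW 264.7 cells were seeded in 96-well plates and cultured for 2 days. Compound was added, then LPS immediately after, for 20 h. Nitrite in the supernatant was measured by Griess reaction (sulfanilamide plus N-(1-naphthyl)ethylenediamine) at 550 nm against a 620 nm reference, quantified from a sodium nitrite standard curve. Runs were in triplicate; data are means ± SD of six independent experiments, ANOVA/Dunnett.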

Data set [9] deals with RAW. The data set is described as follows: Inhibition of LPS-stimulated nitric oxide production in mouse RAW 264.7 cells at 10 uM after 20 hrs relative to control. The data set is classed as functional. A digest of the protocol: as §2

SMILES strings stand for the structures. Structures can show the parent of a compound that is named as a salt. The source made the active and inactive calls. No cut-off for these calls is given here.

What is called inhibition is the percentage by which the read-out fell short of the control. A lower inhibition goes with a weak effect.

Sequence of Transcription factor p65 (Mus musculus) (Q04207 whole entry): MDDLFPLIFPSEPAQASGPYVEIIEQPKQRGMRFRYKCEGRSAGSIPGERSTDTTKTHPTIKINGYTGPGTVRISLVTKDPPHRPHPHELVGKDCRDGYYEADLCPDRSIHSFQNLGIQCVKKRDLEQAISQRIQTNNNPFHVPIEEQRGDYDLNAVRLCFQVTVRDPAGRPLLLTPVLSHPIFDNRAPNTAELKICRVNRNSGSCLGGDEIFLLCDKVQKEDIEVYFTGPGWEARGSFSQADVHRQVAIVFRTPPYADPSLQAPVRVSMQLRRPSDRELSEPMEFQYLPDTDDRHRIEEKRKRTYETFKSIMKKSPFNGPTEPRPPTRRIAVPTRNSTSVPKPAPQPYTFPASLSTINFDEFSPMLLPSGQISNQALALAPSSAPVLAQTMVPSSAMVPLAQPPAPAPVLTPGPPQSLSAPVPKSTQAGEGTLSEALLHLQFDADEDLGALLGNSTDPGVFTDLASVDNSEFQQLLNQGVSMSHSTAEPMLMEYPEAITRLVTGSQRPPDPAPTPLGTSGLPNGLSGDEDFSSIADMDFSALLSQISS

Turning to `C[n+]1c2ccccc2cc2[n-]c3ccccc3c21`, the result (in data set [1]; in the data set on RAW [2]; with RAW [4]) was inactive. Also, the result in the data set on RAW [3], in the data set with RAW [5] and with RAW [6] was Active. For the same compound, the Activity result in the data set with HEK293 is “Dose-dependent effect”.

For the compound `C[n+]1c2ccccc2cc2[n-]c3ccccc3c21` [CRYPTOLEPINE], in [7], the outcome was Active.

With `C[n+]1c2ccccc2cc2[n-]c3ccccc3c21` [CRYPTOLEPINE HYDROCHLORIDE], the inhibition at 5 µM with RAW [8] was determined as 30%. 10 µM produced 50% inhibition in the data set on RAW [9].

`C=C1C(=O)O[C@@H]2C3O[C@]3(C)CC/C=C(\C)CC[C@@H]12` (some centres not stated): the outcome (in data set [1]; in the data set on RAW [6]) was Active.
